Data on twelve molecules can be found in ChEMBL document CHEMBL1221221, “Discovering chemical modifiers of oncogene-regulated hematopoietic differentiation” (Nat Chem Biol, 2009).

For data set [1], the species on record is Danio rerio. In words: Inhibition of heat-induced AML1-ETO protein expression in heterozygous transgenic zebrafish embryo at 0.15 uM by Western blot analysis. It is filed as functional, organism-based. The essentials:
(§1)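 Heterozygous Tg(hsp:AML1-ETO) embryos, bred from homozygous transgenic × wild-type crosses, were heat-treated at 39−40 °C for 1 h to induce AE. Lysates were Western blotted with anti-AML1 antibody for AE and also probed for Hsp70, with Akt as the loading reference. Controls were DMSO vehicle, heat-treated wild-type embryos, and unheated transgenic embryos.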

For data set [2], the species on record is Danio rerio. In words: Inhibition of Hsp70 expression in heterozygous transgenic zebrafish embryo at 0.15 uM by Western blot analysis. It is filed as functional, organism-based. An outline of the steps: as §1
Data set [3] is filed under the species Danio rerio. Description: Effect on scl gene expression in wild type zebrafish embryo at 20 uM treated 14 hrs post fertilization by in-situ hybridization analysis. The data set is classed as functional, organism-based.
The species entered for data set [4] is Danio rerio. Description: Effect on gata1 gene expression in wild type zebrafish embryo at 20 uM treated 14 hrs post fertilization by in-situ hybridization analysis. It is filed as functional, organism-based.
Data set [5] is filed under the species Danio rerio. Description: Effect on l-plastin gene expression in wild type zebrafish embryo at 20 uM treated 14 hrs post fertilization by in-situ hybridization analysis. It is filed as functional, organism-based.
The species entered for data set [6] is Danio rerio. Description: Upregulation of MPO gene expression in 39 to 40 degC heat-stimulated heterozygous transgenic zebrafish embryo after 1 hr by in-situ hybridization analysis. It is filed as functional, organism-based.
The species entered for data set [7] is Danio rerio. Description: Induction of AML1-ETO protein translation in 39 to 40 degC heat-stimulated heterozygous transgenic zebrafish assessed as phenotype appearance after 1 hr by in-situ hybridization analysis. It is filed as functional, organism-based.
Data set [8] is filed under the species Danio rerio. Description: Downregulation of gata1 gene expression in 39 to 40 degC heat-stimulated heterozygous transgenic zebrafish embryo after 1 hr by in-situ hybridization analysis. It is filed as functional, organism-based.
Data set [9] is filed under the species Danio rerio. Description: Effect on MPO gene expression in wild type zebrafish embryo at 20 uM treated 14 hrs post fertilization by in-situ hybridization analysis. The data set is classed as functional, organism-based.
The species entered for data set [10] is Danio rerio. Description: Induction of AML1-ETO protein translation in 37 degC heat-stimulated heterozygous transgenic zebrafish assessed as phenotype appearance after 1 hr by in-situ hybridization analysis. It is filed as functional, organism-based.
The species named for data set [11] is Danio rerio. In words: Induction of MPO-positive granulocytic cell accumulation in heat-stimulated heterozygous transgenic zebrafish embryo. The data set is classed as functional, organism-based.
The species entered for data set [12] is Danio rerio. In words: Inhibition of AML1-ETO protein translation in heterozygous transgenic zebrafish assessed as suppression of phenotype appearance. The data set is classed as functional, organism-based. The essentials:
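Heterozygous Tg(hsp:AML1-ETO) embryos were dechorionated with pronase at 12−16 hpf and kept in E3 buffer, five per well. Compound was added at 20 μM final. One hour later, AE expression was induced by heat shock at 40 °C for 1 h, followed by 90 min at 28.5 °C. Embryos were then fixed and gata1 in situ hybridization was scored in the posterior blood islands.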

The species entered for data set [13] is Danio rerio. In words: Inhibition of heat-induced AML1-ETO protein expression in heterozygous transgenic zebrafish embryo by Western blot analysis. It is filed as functional, organism-based. An outline of the steps:
as §1

The species entered for data set [14] is Danio rerio. Description: Inhibition of COX2 in heat-stimulated heterozygous transgenic zebrafish embryo assessed as MPO-positive granulocytic cell accumulation at 20 uM by in situ hybridization analysis in presence of PGE2. The essentials:
(§2)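 Heterozygous Tg(hsp:AML1-ETO) embryos given heat treatment at 39−40 °C for 1 h at 16−18 hpf. Compound added in DMSO right at the end of heat treatment, with or without PGE2 (20 μM). Embryos fixed at 36−40 hpf for mpo in situ hybridization of granulocytic cells. Scored as counts of embryos showing the phenotype; unheated transgenic embryos also tested.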

Data set [15] is filed under the species Danio rerio. In words: Inhibition of COX2-mediated decrease in gata1 expression in heterozygous transgenic zebrafish embryo assessed as restoration of gata1 level at 20 uM by in-situ hybridization analysis. The essentials: (§3)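 Heterozygous Tg(hsp:AML1-ETO) embryos from homozygous × wild-type crosses. Compound added in DMSO 1 h before heat treatment at 39−40 °C for 1 h at 16−18 hpf. Embryos fixed 90 min after heat treatment, then whole-mount in situ hybridization for gata1 in posterior blood islands. Scored as counts of embryos showing the phenotype. DMSO vehicle control; unheated transgenic embryos for comparison.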

The species named for data set [16] is Danio rerio. In words: Inhibition of COX2 in heterozygous transgenic zebrafish embryo assessed as MPO-positive granulocytic cell accumulation at 20 uM by in situ hybridization analysis. The essentials:
as §2

For data set [17], the species on record is Danio rerio. In words: Inhibition of COX2-mediated decrease in gata1 expression in heat-stimulated heterozygous transgenic zebrafish embryo assessed as restoration of gata1 level at 20 uM by in-situ hybridization analysis. The essentials: as §3
The species entered for data set [18] is Danio rerio. Description: Inhibition of COX2 in heat-stimulated heterozygous transgenic zebrafish embryo assessed as MPO-positive granulocytic cell accumulation at 20 uM by in situ hybridization analysis. The essentials:
as §2

Data set [19] is filed under the species Danio rerio. In words: Inhibition of COX2-mediated decrease in gata1 expression in heterozygous transgenic zebrafish embryo assessed as restoration of gata1 level at 25 uM by in-situ hybridization analysis. The essentials:
as §3

The species named for data set [20] is Danio rerio. In words: Inhibition of COX2 in heat-stimulated heterozygous transgenic zebrafish embryo assessed as MPO-positive granulocytic cell accumulation at 25 uM by in situ hybridization analysis. The essentials:
as §2

Data set [21] is filed under the species Danio rerio. Description: Inhibition of COX2-mediated decrease in gata1 expression in heat-stimulated heterozygous transgenic zebrafish embryo assessed as restoration of gata1 level at 25 uM by in-situ hybridization analysis. The essentials:
as §3

The species named for data set [22] is Danio rerio. In words: Inhibition of COX2 in heat-stimulated heterozygous transgenic zebrafish embryo assessed as MPO-positive granulocytic cell accumulation at 25 uM by in situ hybridization analysis in presence of PGE2. The essentials: as §2
Data set [23] is filed under the species Danio rerio. Description: Inhibition of COX2 in heterozygous transgenic zebrafish embryo assessed as MPO-positive granulocytic cell accumulation at 25 uM by in situ hybridization analysis. The essentials: as §2
The target of data set [24] is Glycogen synthase kinase 3 beta (Danio rerio) (UniProt Q9YH60). In words: Inhibition of GSK-3-beta-mediated activation of […] signaling in heat-stimulated heterozygous transgenic zebrafish embryo assessed as down-regulation of gata1 gene expression at 0.5 uM by in-situ hybridization analysis. An outline of the steps: (§4)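 Heterozygous Tg(hsp:AML1-ETO) embryos exposed to the GSK-3β inhibitor from 14 hpf, after gastrulation, then given a mild heat treatment (37 °C, 1 h) or none. DMSO vehicle control. In situ hybridization for gata1 or mpo. Scored as numbers of embryos showing gata1 downregulation or mpo upregulation.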
Glycogen synthase kinase 3 beta (Danio rerio), sequence (Q9YH60 as listed by the source): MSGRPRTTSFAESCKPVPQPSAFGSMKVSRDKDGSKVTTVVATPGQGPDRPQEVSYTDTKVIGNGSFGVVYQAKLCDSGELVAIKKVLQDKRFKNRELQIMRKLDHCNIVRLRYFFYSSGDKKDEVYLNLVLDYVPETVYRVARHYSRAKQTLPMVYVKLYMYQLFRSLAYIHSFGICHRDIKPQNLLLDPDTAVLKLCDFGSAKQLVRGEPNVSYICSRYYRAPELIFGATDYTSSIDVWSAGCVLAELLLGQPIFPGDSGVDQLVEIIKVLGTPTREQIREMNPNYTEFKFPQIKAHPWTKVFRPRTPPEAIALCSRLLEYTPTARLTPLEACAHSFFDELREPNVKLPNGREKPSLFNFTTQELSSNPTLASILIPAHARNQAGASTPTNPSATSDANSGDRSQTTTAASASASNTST

The species entered for data set [25] is Danio rerio. In words: Effect on gross morphology of heterozygous transgenic zebrafish embryo at 0.5 uM. The data set is classed as ADME, organism-based. As to conditions: in vivo.
In data set [26] the target is Glycogen synthase kinase 3 beta (Danio rerio) (UniProt Q9YH60). Description: Inhibition of GSK-3-beta-mediated activation of […] signaling in heat-stimulated heterozygous transgenic zebrafish embryo assessed as upregulation of MPO gene expression at 0.5 uM by in-situ hybridization analysis. The essentials:
as §4

Data set [27] shares this target. In words: Inhibition of GSK-3-beta-mediated activation of […] signaling in heterozygous transgenic zebrafish embryo assessed as effect on gata1 gene expression at 0.5 uM by in-situ hybridization analysis. The essentials: as §4
Data set [28] has the same target. Description: Inhibition of GSK-3-beta-mediated activation of […] signaling in heterozygous transgenic zebrafish embryo assessed as effect on MPO gene expression at 0.5 uM by in-situ hybridization analysis. An outline of the steps: as §4
The species entered for data set [29] is Danio rerio. In words: Inhibition of Hsp70 expression in heterozygous transgenic zebrafish embryo at 0.5 uM by Western blot analysis. The data set is classed as functional, organism-based. The essentials: (§5)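 Heterozygous Tg(hsp:AML1-ETO) embryos treated with compound or DMSO and heat-treated to induce transgene expression. Lysates examined by Western blot with anti-AML1 antibody for AML1-ETO, and also probed for Hsp70. Akt used as loading reference. Controls were heat-treated wild-type embryos and unheated transgenic embryos.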

For data set [30], the species on record is Danio rerio. Description: Inhibition of heat-induced AML1-ETO protein expression in heterozygous transgenic zebrafish embryo at 0.5 uM by Western blot analysis. It is filed as functional, organism-based. An outline of the steps: as §5
Data set [31] is filed under the species Danio rerio. As to conditions: 40 uM.
Data set [32] is filed under the species Danio rerio. Conditions: 40 uM. This is another data set of the same source.
The species entered for data set [33] is Danio rerio. As to conditions: 40 uM. This is another data set of the same source.
The species named for data set [34] is Danio rerio. As to conditions: 40 uM. This is another data set of the same source.

Each structure is given as a SMILES string. Calls of active or inactive are those of the source. The rule behind the calls is not given here.

With `C=C(C)[C@H]1Cc2c(ccc3c2O[C@@H]2COc4cc(OC)c(OC)cc4[C@@H]2C3=O)O1`, the inhibition entry in the data set filed under Danio rerio [1] and in the data set listed under Danio rerio [2] was “Active” in each case.

Consider `CCCCC[C@H](O)/C=C/[C@H]1[C@H](O)CC(=O)[C@@H]1C/C=C\CCCC(=O)O`, for which the outcome in the data set listed under Danio rerio [3], in the data set filed under Danio rerio [4], in the data set listed under Danio rerio [5] and in the data set listed under Danio rerio [9] was inactive. Moreover, the inhibition entry in the data set listed under Danio rerio [6] and in the data set filed under Danio rerio [8] was “inactive” throughout. Moreover, the result in the data set listed under Danio rerio [7] and in the data set listed under Danio rerio [11] was Active. In addition, in the data set listed under Danio rerio [10], the inhibition result was “Active”.

`C[C@@H]1C[C@@H]([C@H](O)CC2CC(=O)NC(=O)C2)C(=O)[C@@H](C)C1`: the Imax result in the data set listed under Danio rerio [12] was “Active”. For the same molecule, the inhibition entry in the data set listed under Danio rerio [2] is “Active”.

For `Oc1c(Cl)cc(Cl)cc1Sc1cc(Cl)cc(Cl)c1O`, the “inhibition of AML1-ETO protein expression (active/not active)” value (from here on “inhibition … (active/not active)”) in the data set listed under Danio rerio [13] was “Active”.

With `COc1ccc2c(c1)c(CC(=O)O)c(C)n2C(=O)c1ccc(Cl)cc1`, the inhibition result in the data set listed under Danio rerio [14], in the data set listed under Danio rerio [15] and in the data set filed under Danio rerio [16] was “inactive” throughout. The inhibition entry in the data set filed under Danio rerio [17] and in the data set filed under Danio rerio [18] was “Active” in each case.

Take `CS(=O)(=O)Nc1ccc([N+](=O)[O-])cc1OC1CCCCC1`: the inhibition result in the data set filed under Danio rerio [19], in the data set filed under Danio rerio [22] and in the data set filed under Danio rerio [23] was “inactive” each time. Moreover, the inhibition result in the data set filed under Danio rerio [20] and in the data set listed under Danio rerio [21] was “Active” in each case.

On to `O=C1Nc2cc(Br)ccc2/C1=C1/Nc2ccccc2/C1=N\O` [6BIO], for which the inhibition result in data set [24], in [26], in data set [27] and in data set [28] was “Active” each time. For the same molecule, the Activity result in the data set listed under Danio rerio [25] is “Toxic”.

Take `CC(/C=C/C(=O)NO)=C\[C@@H](C)C(=O)c1ccc(N(C)C)cc1`: the inhibition result in the data set listed under Danio rerio [29] and in the data set filed under Danio rerio [30] was “inactive” throughout.

With `Oc1ccc(Cl)cc1Cc1cc(Cl)ccc1O`, the “inhibition … (active/not active)” value in the data set listed under Danio rerio [13] is “Active”.

With `COc1ccc2c(c1)O[C@@H]1COc3cc(OC)c(OC)cc3[C@@H]1C2=O`, the “inhibition … (active/not active)” value in the data set listed under Danio rerio [13] is “Active”.

For the molecule `O=c1oc2ccccc2c(O)c1Cc1c(O)c2ccccc2oc1=O`, the “inhibition … (active/not active)” value in the data set filed under Danio rerio [13] was “inactive”.

With `CS(=O)(=O)Nc1ccc([N+](=O)[O-])cc1Oc1ccccc1`, the inhibition entry in the data set listed under Danio rerio [31], in the data set filed under Danio rerio [32], in the data set filed under Danio rerio [29], in the data set listed under Danio rerio [30] and in the data set listed under Danio rerio [34] was “inactive” throughout. Also, the inhibition entry in the data set filed under Danio rerio [33] was “Active”.
